Experimental data published in ChEMBL document CHEMBL1122537, “Acidic furo[3,2-b]indoles. A new series of potent antiallergy agents” (J Med Chem, 1984).

What was measured:
Format in all cases: functional
[1] = organism: Cavia porcellus; assay: Compound was evaluated in vitro by SDT (Schultz-Dale Test) against isolated guinea pig lung strips repeatedly challenged with antigen in the presence of an antihistamine (H1) at a concentration 10 uM
[2] = organism: Cavia porcellus; assay: In vitro Schultz-Dale Test against isolated guinea pig lung strips repeatedly challenged with antigen in the presence of an antihistamine (H1) at a concentration 30 uM.
[3] = organism: Cavia porcellus; assay: Compound was evaluated in vitro by SDT (Schultz-Dale Test) against isolated guinea pig lung strips repeatedly challenged with antigen in the presence of an antihistamine (H1); b = No activity at a concentration 30 uM
[4] = organism: Cavia porcellus; assay: Compound was evaluated in vitro by SDT (Schultz-Dale Test) against isolated guinea pig lung strips repeatedly challenged with antigen in the presence of an antihistamine (H1); c = No activity at a concentration 30 uM
[5] = organism: Cavia porcellus; assay: Compound was evaluated in vitro by SDT (Schultz-Dale Test) against isolated guinea pig lung strips repeatedly challenged with antigen in the presence of an antihistamine (H1) at a concentration 30 uM; i = No significant activity at 1.0 uM
[6] = organism: Cavia porcellus; assay: Compound was evaluated in vitro by SDT (Schultz-Dale Test) against isolated guinea pig lung strips repeatedly challenged with antigen in the presence of an antihistamine (H1) at a concentration […].
In short: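 Lung strips in Tyrode's pH 7.4, 37 °C, with mepyramine 1 µM, at 300 mg base-line tension. Drug in 0.2% NaHCO3 is added 15 min before the ovalbumin bolus. Percent inhibition is taken against the tissue's prior control contraction, usually on four or more tissues. IC50 by linear regression.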

| IC50 [2] [µM] | SMILES | further results |
| --- | --- | --- |
|  | O=C(O)c1cc2c(o1)c1ccccc1n2-c1ccccc1 | inhibition at 10 µM [1]: 33% |
| 2.8 | COc1ccc2c(c1)c1oc(C(=O)O)c(OC)c1n2-c1ccccc1 |  |
| 21.6 | COc1c(C(=O)Nc2nn[nH]n2)oc2c3ccccc3n(C)c12 |  |
|  | COC(=O)c1oc2c3ccccc3n(-c3ccccc3)c2c1OC | inhibition [3]: No activity |
|  | COc1c(C(=O)O)oc2c3ccccc3n(C)c12 | IC50 [4]: No activity |
| 4.6 | COc1c(C(=O)O)oc2c3ccccc3n(-c3ccccc3)c12 |  |
|  | CCCCCCCCCOc1c(C(=O)Nc2nn[nH]n2)oc2c3ccccc3n(-c3ccccc3)c12 | IC50 [5]: No significant activity |
| 1.7 | CCOc1c(-c2nn[nH]n2)oc2c3cc(OC)ccc3n(-c3ccccc3)c12 |  |
|  | COc1c(-c2nn[nH]n2)oc2c3ccccc3n(C)c12 | IC50 [4]: No activity |
|  | COC(=O)c1oc2c3cc(OC)ccc3n(-c3ccccc3)c2c1OC | inhibition at 10 µM [1]: 23% |
| 3.2 | CCOc1c(C(=O)O)oc2c3ccccc3n(-c3ccccc3)c12 |  |
| 0.06 | CC(C)Oc1c(C(=O)Nc2nn[nH]n2)oc2c3ccccc3n(-c3ccccc3)c12 |  |
|  | CCOc1c(C(=O)OC)oc2c3cc(OC)ccc3n(-c3ccccc3)c12 | inhibition at 10 µM [1]: 24% |
| 6.3 | CCCc1c2c(c(O)c3c(=O)cc(C(=O)O)oc13)CCCC2 [PROXICROMIL] |  |
|  | CC(C)NCC(O)c1ccc(O)c(O)c1 (stereo unspecified) [ISOPROTERENOL] | IC50 [6]: 0.00015 µM |
| 2.9 | COc1c(-c2nn[nH]n2)oc2c3ccccc3n(-c3ccccc3)c12 |  |
| 2.8 | COc1ccc2c(c1)c1oc(C(=O)Nc3nn[nH]n3)c(OC(C)C)c1n2-c1ccccc1 |  |
| 2.4 | CCCc1c(OCC(O)COc2ccc3c(=O)cc(C(=O)O)oc3c2CCC)ccc(C(C)=O)c1O (stereo unspecified) [FPL-55712] |  |
| 0.9 | COc1ccc2c(c1)c1oc(C(=O)Nc3nn[nH]n3)c(OC)c1n2-c1ccccc1 |  |
| 3.2 | CCOc1c(-c2nn[nH]n2)oc2c3ccccc3n(-c3ccccc3)c12 |  |
| 0.2 | CCOc1c(C(=O)Nc2nn[nH]n2)oc2c3ccccc3n(-c3ccccc3)c12 |  |
| 2.2 | CCOc1c(C(=O)Nc2nn[nH]n2)oc2c3cc(OC)ccc3n(-c3ccccc3)c12 |  |
| 1.5 | COc1ccc2c(c1)c1oc(-c3nn[nH]n3)c(OC)c1n2-c1ccccc1 |  |
| 0.5 | COc1c(C(=O)Nc2nn[nH]n2)oc2c3ccccc3n(-c3ccccc3)c12 |  |
| 3.7 | CC(C)Oc1c(C(=O)O)oc2c3ccccc3n(-c3ccccc3)c12 |  |
| 4.3 | CCOc1c(C(=O)O)oc2c3cc(OC)ccc3n(-c3ccccc3)c12 |  |
